Reference: ChEMBL document CHEMBL4028913, “Discovery of Novel Potent VEGFR-2 Inhibitors Exerting Significant Antiproliferative Activity against Cancer Cell Lines” (J Med Chem, 2018)
Activity calls are given as the source filed them. The rule behind the calls is not given here.

How the values were obtained:
[1] = Potency index, ratio of sorafenib GI50 to test compound GI50 for human non-small cell lung cancer cells; format: functional
Method in brief: (§1)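 GI50 is the concentration giving 50% reduction in net protein increase relative to control. Potency index is the reference-drug GI50 divided by the test-compound GI50.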

[2] = Potency index, ratio of sorafenib TGI to test compound TGI for human renal cancer cells; format: functional, Renal cancer cell
[3] = tested on: MCF7; assay: Cytotoxicity against human MCF7 cells after 48 hrs by SRB assay; format: functional; conditions: MCF7, 48 h
Method in brief: (§2)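 NCI-60 panel; cells grown in RPMI 1640 with 5% FBS and 2 mM L-glutamine, plated at 5000–40 000 cells/well by doubling time, preincubated 24 h (37 °C, 5% CO2). Drug added at five concentrations, 1-log steps from 10−4 to 10−8 M, for 48 h. Fixed with TCA, stained with 0.4% SRB, absorbance read at 515 nm. Percent growth computed against time-zero and untreated controls; GI50, TGI and LC50 derived.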

[4] = biological target: Fibroblast growth factor receptor 1 (Homo sapiens) (UniProt P11362); assay: Inhibition of human FGFR1 at 0.5 uM relative to control
Chain of Fibroblast growth factor receptor 1 (Homo sapiens) (P11362 22-822 limits assumed): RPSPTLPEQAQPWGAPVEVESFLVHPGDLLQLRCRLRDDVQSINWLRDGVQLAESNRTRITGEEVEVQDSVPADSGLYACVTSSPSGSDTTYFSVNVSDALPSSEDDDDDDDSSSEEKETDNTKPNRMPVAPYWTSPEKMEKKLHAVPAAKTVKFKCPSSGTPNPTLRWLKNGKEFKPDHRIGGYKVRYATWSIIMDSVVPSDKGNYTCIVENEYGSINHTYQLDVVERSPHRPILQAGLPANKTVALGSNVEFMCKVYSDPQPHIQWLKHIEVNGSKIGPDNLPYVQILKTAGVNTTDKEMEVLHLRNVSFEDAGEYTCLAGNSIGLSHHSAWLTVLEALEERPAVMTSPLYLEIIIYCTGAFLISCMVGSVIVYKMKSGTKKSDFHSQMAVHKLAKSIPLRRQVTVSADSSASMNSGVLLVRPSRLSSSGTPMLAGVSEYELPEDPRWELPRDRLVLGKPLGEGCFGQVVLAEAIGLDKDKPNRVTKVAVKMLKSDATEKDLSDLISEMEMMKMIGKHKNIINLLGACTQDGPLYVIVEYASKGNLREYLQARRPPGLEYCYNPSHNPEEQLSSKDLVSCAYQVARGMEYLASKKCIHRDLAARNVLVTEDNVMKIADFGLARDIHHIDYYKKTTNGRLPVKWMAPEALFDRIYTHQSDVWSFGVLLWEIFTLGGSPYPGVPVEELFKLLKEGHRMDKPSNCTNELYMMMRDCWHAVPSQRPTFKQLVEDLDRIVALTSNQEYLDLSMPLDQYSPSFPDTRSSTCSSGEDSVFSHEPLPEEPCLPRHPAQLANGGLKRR

[5] = biological target: Ephrin type-A receptor 8 (Homo sapiens) (UniProt P29322); assay: Inhibition of human EPHA8 at 0.5 uM relative to control
[6] = tested on: DU-145; assay: Cytotoxicity against human DU145 cells after 48 hrs by SRB assay; format: functional; conditions: DU-145, 48 h; method in brief: as §2
[7] = Potency index, ratio of test compound LC50 to sorafenib LC50 for human renal cancer cells; format: functional, Renal cancer cell
[8] = tested on: NCI/ADR-RES; assay: Potency index, ratio of sorafenib GI50 to test compound GI50 for human NCI-ADR-RES cells; format: functional; method in brief: as §1
[9] = Potency index, ratio of sorafenib GI50 to test compound GI50 for human renal cancer cells; format: functional, Renal cancer cell; method in brief: as §1
[10] = tested on: HT-29; assay: Cytotoxicity against human HT-29 cells after 48 hrs by SRB assay; format: functional; conditions: HT-29, 48 h; method in brief: as §2
[11] = tested on: LOX IMVI; assay: Cytotoxicity against human LOXIMVI cells after 48 hrs by SRB assay; format: functional; method in brief: as §2
[12] = tested on: K562; assay: Cytotoxicity against human K562 cells after 48 hrs by SRB assay; format: functional; conditions: K562, 48 h; method in brief: as §2
[13] = tested on: A498; assay: Cytotoxicity against human A498 cells after 48 hrs by SRB assay; format: functional; conditions: A498, 48 h; method in brief: as §2
[14] = tested on: SK-OV-3; assay: Cytotoxicity against human SKOV3 cells after 48 hrs by SRB assay; format: functional; conditions: SK-OV-3, 48 h; method in brief: as §2
[15] = biological target: Ephrin type-A receptor 5 (Homo sapiens) (UniProt P54756); assay: Inhibition of human EPHA5 at 0.5 uM relative to control
Chain of Ephrin type-A receptor 5 (Homo sapiens) (P54756 whole entry): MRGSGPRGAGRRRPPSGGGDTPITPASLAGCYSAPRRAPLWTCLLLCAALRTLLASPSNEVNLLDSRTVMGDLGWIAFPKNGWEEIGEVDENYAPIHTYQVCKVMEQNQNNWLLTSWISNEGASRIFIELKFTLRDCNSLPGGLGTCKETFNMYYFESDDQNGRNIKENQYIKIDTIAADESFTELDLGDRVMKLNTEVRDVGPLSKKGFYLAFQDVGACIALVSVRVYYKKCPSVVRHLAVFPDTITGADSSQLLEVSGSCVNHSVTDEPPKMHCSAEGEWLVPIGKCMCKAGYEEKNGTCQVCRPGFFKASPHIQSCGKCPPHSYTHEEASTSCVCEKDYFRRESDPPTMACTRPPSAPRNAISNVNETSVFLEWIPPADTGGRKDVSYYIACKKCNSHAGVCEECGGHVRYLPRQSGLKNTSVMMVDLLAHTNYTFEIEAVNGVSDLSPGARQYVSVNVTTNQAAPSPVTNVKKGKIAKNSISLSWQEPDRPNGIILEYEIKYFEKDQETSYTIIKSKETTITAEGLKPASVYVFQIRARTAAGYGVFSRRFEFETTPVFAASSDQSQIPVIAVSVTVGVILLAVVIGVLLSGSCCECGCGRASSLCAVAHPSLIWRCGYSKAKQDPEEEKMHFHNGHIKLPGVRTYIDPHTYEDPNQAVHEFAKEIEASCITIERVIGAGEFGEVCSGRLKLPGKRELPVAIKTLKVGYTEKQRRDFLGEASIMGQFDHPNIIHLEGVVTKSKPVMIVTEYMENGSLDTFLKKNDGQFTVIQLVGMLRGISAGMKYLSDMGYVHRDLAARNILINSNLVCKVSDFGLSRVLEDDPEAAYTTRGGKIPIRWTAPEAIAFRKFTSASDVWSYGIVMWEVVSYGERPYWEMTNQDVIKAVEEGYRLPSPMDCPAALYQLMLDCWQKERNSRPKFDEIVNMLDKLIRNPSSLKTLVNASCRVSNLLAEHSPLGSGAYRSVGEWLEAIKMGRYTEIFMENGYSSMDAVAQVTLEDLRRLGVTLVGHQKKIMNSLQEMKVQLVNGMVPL

[16] = tested on: EKVX; assay: Cytotoxicity against human EKVX cells after 48 hrs by SRB assay; format: functional; method in brief: as §2
[17] = biological target: Ephrin type-A receptor 4 (Homo sapiens) (UniProt P54764); assay: Inhibition of human EPHA4 at 0.5 uM relative to control
[18] = biological target: Ephrin type-A receptor 2 (Homo sapiens) (UniProt P29317); assay: Inhibition of human EPHA2 at 0.5 uM relative to control
Chain of Ephrin type-A receptor 2 (Homo sapiens) (P29317 whole entry): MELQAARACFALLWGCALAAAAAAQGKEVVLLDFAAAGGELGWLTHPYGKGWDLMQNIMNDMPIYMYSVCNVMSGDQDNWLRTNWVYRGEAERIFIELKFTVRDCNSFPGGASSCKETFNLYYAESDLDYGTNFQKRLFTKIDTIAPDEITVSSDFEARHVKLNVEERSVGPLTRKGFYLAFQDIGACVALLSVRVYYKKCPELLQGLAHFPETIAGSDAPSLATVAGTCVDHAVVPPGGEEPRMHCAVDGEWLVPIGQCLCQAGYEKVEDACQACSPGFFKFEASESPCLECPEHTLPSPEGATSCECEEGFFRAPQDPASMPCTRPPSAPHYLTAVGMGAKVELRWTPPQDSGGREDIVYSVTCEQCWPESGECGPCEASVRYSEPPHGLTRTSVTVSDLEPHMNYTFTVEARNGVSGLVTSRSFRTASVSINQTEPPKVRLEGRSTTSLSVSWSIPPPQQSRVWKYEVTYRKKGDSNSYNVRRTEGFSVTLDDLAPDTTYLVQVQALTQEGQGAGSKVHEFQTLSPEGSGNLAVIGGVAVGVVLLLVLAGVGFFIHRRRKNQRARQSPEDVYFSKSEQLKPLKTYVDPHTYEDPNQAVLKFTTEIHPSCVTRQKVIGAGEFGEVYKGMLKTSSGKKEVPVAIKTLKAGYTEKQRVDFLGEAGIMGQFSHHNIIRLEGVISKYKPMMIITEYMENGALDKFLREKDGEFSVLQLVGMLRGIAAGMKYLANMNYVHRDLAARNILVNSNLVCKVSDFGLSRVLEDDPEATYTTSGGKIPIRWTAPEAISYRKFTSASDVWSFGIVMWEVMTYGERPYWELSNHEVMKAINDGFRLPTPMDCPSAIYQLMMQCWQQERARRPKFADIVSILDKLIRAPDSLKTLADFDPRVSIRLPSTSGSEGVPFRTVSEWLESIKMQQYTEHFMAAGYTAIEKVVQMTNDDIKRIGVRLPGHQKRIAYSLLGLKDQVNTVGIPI

[19] = biological target: T1, Vascular endothelial growth factor receptor 2 (Homo sapiens, UniProt P35968); assay: Inhibition of VEGFR2 in human prostate cancer cells assessed as decrease in Akt activation at 10 uM relative to control
T1 sequence (P35968 whole entry): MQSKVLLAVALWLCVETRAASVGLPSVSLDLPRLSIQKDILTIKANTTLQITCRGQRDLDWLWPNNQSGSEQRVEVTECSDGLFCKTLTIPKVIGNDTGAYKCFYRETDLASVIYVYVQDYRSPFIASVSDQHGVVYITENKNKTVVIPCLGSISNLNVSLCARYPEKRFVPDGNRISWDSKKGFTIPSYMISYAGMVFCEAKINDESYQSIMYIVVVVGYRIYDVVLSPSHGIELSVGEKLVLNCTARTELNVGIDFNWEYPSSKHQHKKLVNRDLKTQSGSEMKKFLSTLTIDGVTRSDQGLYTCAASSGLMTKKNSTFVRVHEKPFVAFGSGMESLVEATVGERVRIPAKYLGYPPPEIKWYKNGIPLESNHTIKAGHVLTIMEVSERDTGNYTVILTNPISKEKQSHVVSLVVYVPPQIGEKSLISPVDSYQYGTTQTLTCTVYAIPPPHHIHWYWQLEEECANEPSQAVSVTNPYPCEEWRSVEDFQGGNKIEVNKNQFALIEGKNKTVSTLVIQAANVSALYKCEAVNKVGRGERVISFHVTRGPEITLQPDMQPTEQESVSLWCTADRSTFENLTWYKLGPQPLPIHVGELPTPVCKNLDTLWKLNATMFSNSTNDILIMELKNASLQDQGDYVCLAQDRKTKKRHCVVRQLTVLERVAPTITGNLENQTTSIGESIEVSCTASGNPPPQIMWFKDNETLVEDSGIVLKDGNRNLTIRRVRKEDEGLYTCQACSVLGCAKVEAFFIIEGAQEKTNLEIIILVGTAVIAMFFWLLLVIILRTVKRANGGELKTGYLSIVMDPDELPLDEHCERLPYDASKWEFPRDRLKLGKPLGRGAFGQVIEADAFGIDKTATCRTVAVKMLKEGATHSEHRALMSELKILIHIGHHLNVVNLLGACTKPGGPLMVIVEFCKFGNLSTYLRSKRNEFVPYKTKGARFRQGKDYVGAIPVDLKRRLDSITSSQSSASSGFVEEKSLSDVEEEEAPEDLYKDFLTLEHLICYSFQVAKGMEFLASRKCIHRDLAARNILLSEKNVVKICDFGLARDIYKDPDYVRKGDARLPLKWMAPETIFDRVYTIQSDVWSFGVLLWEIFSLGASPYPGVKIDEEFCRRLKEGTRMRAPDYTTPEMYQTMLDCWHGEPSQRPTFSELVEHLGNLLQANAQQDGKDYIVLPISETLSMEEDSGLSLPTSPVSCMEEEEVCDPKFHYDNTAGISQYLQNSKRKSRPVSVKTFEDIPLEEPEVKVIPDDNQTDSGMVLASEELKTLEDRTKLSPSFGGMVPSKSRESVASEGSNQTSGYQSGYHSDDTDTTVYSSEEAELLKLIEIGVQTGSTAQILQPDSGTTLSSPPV

[20] = biological target: T1, Vascular endothelial growth factor receptor 2; conditions: at 10 µM
[21] = tested on: HL-60(TB); assay: Cytotoxicity against human HL-60(TB) cells after 48 hrs by SRB assay; format: functional; conditions: HL-60, 48 h
Method in brief: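 NCI-60 panel screen. Cells grown in RPMI 1640 with 5% FBS and 2 mM L-glutamine, plated at 5000–40 000 cells/well by doubling time, and preincubated 24 h at 37 °C in 5% CO2; Tz plates fixed at drug addition. Five concentrations, 1-log steps from 10−4 to 10−8 M, for 48 h. Suspension cells fixed with TCA (16% final), stained with 0.4% SRB, read at 515 nm. GI50, TGI and LC50 from percent-growth formulas.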

[22] = tested on: UO-31; assay: Cytotoxicity against human UO31 cells after 48 hrs by SRB assay; format: functional; conditions: UO-31, 48 h
Method in brief: (§3)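 NCI-60 panel, five doses at 1-log steps from 10−4 to 10−8 M. Cells grown in RPMI 1640 with 5% FBS and 2 mM L-glutamine, seeded at 5000–40 000 cells/well and preincubated 24 h. Tz plates were TCA-fixed at drug addition. Drug exposure 48 h at 37 °C, then TCA fixation, 0.4% SRB stain and absorbance at 515 nm. GI50 taken from percent growth relative to Tz and control.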

[23] = tested on: MDA-MB-435; assay: Growth inhibition of human MDA-MB-435 cells at 10 uM after 72 hrs by CellTiter-Glo assay relative to control; format: functional; conditions: MDA-MB-435, 72 h, read-out: GI
Method in brief: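 Cells in exponential phase seeded at 2000–4000 cells/well, then exposed 72 h at 37 °C, 5% CO2 with 0.1% final DMSO. Single-point screen at 10 μM final. […] Read-out was CellTiter-Glo luminescence.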

[24] = biological target: TRAF2 and NCK-interacting protein kinase (Homo sapiens) (UniProt Q9UKE5); assay: Inhibition of human TNIK at 0.5 uM relative to control
[25] = tested on: OVCAR-5; assay: Cytotoxicity against human OVCAR5 cells after 48 hrs by SRB assay; format: functional; conditions: OVCAR-5, 48 h; method in brief: as §2
[26] = Potency index, ratio of sunitinib GI50 to test compound GI50 for human renal cancer cells; format: functional, Renal cancer cell
[27] = biological target: Tyrosine-protein kinase HCK (Homo sapiens) (UniProt P08631); assay: Inhibition of human HCK at 0.5 uM relative to control
Chain of Tyrosine-protein kinase HCK (Homo sapiens) (P08631 2-526 limits assumed): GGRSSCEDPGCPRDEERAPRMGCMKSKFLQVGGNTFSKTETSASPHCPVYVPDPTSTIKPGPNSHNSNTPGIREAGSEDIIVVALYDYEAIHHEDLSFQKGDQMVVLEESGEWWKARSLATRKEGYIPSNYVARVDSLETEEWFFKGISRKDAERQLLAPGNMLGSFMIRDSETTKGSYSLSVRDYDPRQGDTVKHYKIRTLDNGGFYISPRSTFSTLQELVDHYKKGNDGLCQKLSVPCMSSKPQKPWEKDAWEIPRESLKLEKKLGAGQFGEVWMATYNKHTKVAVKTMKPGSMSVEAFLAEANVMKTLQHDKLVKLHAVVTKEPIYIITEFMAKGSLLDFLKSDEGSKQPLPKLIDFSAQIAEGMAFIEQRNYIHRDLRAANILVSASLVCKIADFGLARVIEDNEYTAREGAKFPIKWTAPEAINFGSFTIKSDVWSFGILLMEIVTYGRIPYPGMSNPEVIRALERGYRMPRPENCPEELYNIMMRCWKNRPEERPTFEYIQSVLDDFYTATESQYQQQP

[28] = tested on: MDA-MB-435; assay: Cytotoxicity against human MDA-MB-435 cells after 48 hrs by SRB assay; format: functional; conditions: MDA-MB-435, 48 h; method in brief: as §2
[29] = tested on: TK-10; assay: Cytotoxicity against human TK10 cells after 48 hrs by SRB assay; format: functional; conditions: TK-10, 48 h; method in brief: as §3
[30] = tested on: ACHN; assay: Cytotoxicity against human ACHN cells after 48 hrs by SRB assay; format: functional; method in brief: as §2
[31] = read-out: LC50 (the source's name)

In the case of `COc1cc2ncnc(Oc3ccc(NC(=O)Nc4ccc(CN5CCOCC5)c(C(F)(F)F)c4)c4ccccc34)c2cc1OC`, the RatioGI50 [1] was 3.9 - 9.5, the Ratio [2] was 3.2 and the GI50 [3] was 330 nM. It also gave a TGI [3] of 11 µM, a CC50 [3, 31] of over 100 µM and an inhibition [4] of over 96%. The inhibition [5] was “Active”, the GI50 [6] was 1550 nM and the TGI [6] was 13.2 µM. For the same compound, the CC50 [6, 31] was 44.7 µM, the RatioLC50 [7] was 2 and the RatioGI50 [8] was 3.3. It also gave a RatioGI50 [9] of 9.5, a GI50 [10] of 450 nM and a TGI [10] of 13.2 µM. The CC50 [10, 31] was over 100 µM, the GI50 [11] was 1100 nM and the TGI [11] was 2820 nM. For the same compound, the CC50 [11, 31] was 7.24 µM, the GI50 [12] was under 10 nM and the TGI [12] was 1120 nM. For the same compound, the CC50 [12, 31] was 95.5 µM, the GI50 [13] was 50 nM and the TGI [13] was 520 nM. It also gave a CC50 [13, 31] of 30.9 µM, a GI50 [14] of 230 nM and a TGI [14] of 950 nM. The CC50 [14, 31] was 37.1 µM, the inhibition [15] was “Active” and the GI50 [16] was 450 nM. The TGI [16] was 6.46 µM, the CC50 [16, 31] was 67.6 µM and the inhibition [17] was “Active”. For the same compound, the inhibition [18] was “Active”, the inhibition [19] was under 20% and the inhibition [20] was 97.8%. It also gave a GI50 [21] of 380 nM, a TGI [21] of 2140 nM and a CC50 [21, 31] of over 100 µM. The GI50 [22] was 200 nM, the TGI [22] was 10.2 µM and the CC50 [22, 31] was 38 µM. The inhibition of growth at 10 µM [23] was 98.4%, the inhibition [24] was “Active” and the GI50 [25] was 1070 nM. The TGI [25] was 10.5 µM, the CC50 [25, 31] was over 100 µM and the RatioGI50 [26] was 6.8. The inhibition [27] was “Active”, the GI50 [28] was 370 nM and the TGI [28] was 3.39 µM. For the same compound, the CC50 [28, 31] was 33.9 µM, the GI50 [29] was 380 nM and the TGI [29] was 5.89 µM. It also gave a CC50 [29, 31] of 35.5 µM, a GI50 [30] of 320 nM and a TGI [30] of 1620 nM. It also gave a CC50 [30, 31] of 14.1 µM.
